Test results reported in ChEMBL document CHEMBL2086221, “Armeniaspiroles, a new class of antibacterials: Antibacterial activities and total synthesis of 5-chloro-Armeniaspirole A” (Bioorg Med Chem Lett, 2012).
In brackets after ≈: the same amount, converted by molar mass. Activity calls are given as the source filed them. No cut-off for these calls is given here.

Key:
[1] = Cmax in Swiss mouse at 7.5 mg/kg, iv; assay type: ADME, organism-based; parameters: dose 7.5 mg/kg, route intravenous; conditions: in vivo
Method in brief: (§1)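 Male Swiss mice dosed 7.5 mg/kg iv; plasma pharmacokinetics gave clearance, steady-state volume of distribution, Cmax and plasma half-life.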

Cytochrome P450 2D6 = Cytochrome P450 2D6 (Homo sapiens, UniProt P10635); assay: Inhibition of CYP2D6; assay type: ADME
Chain of Cytochrome P450 2D6 (P10635 whole entry): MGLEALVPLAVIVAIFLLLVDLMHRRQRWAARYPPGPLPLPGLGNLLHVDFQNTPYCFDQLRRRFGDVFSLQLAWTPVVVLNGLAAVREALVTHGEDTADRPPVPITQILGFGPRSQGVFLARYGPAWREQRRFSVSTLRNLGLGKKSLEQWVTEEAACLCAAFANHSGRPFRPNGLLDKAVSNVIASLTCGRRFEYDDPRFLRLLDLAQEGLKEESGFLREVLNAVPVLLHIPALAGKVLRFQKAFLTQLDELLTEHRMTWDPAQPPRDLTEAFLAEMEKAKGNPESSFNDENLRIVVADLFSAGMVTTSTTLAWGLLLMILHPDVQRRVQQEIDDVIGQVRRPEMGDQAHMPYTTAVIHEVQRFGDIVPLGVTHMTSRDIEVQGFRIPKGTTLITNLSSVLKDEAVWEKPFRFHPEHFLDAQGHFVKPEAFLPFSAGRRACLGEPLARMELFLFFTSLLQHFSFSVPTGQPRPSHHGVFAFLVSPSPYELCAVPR

Staphylococcus aureus [2] = assay: Antibacterial activity against methicillin-resistant Staphylococcus aureus ATCC 33592 at >1 ug/mL after 48 hrs; assay type: functional, organism-based
Staphylococcus aureus [3] = assay: Antibacterial activity against methicillin-resistant Staphylococcus aureus ATCC 33592 infected in mouse assessed as host survival at 3 mg/kg/day, iv relative to control; assay type: functional
Streptococcus pneumoniae [4] = assay: Antibacterial activity against penicillin-resistant Streptococcus pneumoniae DSM 11865; assay type: functional
Escherichia coli [5] = assay: Antibacterial activity against Escherichia coli ATCC 35218 expressing LacR; assay type: functional
Staphylococcus aureus [6] = assay: Bacteriostatic activity against methicillin-resistant Staphylococcus aureus ATCC 33592 by time kill study in presence of fetal calf serum; assay type: functional, organism-based
[7] = Half life in Swiss mouse plasma at 7.5 mg/kg, iv; assay type: ADME, organism-based; parameters: dose 7.5 mg/kg, route intravenous; method in brief: as §1
Staphylococcus aureus [8] = assay: Antibacterial activity against methicillin-resistant Staphylococcus aureus ATCC 33592 infected in mouse assessed as log reduction in bacteremia at 15 mg/kg/day, iv relative to control; assay type: functional
Staphylococcus aureus [9] = assay: Antibacterial activity against methicillin-resistant Staphylococcus aureus ATCC 33592 infected in mouse assessed as host survival at 15 mg/kg/day, iv relative to control; assay type: functional
Escherichia coli [10] = assay: Antibacterial activity against Escherichia coli ATCC 35218 expressing LacR at >1 ug/mL after 48 hrs; assay type: functional, organism-based
Staphylococcus aureus [11] = assay: Antibacterial activity against methicillin-resistant Staphylococcus aureus ATCC 33592 infected in iv dosed mouse assessed as decrease in bacteremia; assay type: functional, organism-based
Staphylococcus aureus [12] = assay: Antibacterial activity against methicillin-resistant Staphylococcus aureus ATCC 33592 infected in mouse assessed as log reduction in bacteremia at 3 mg/kg/day, iv relative to control; assay type: functional
Enterococcus faecium [13] = assay: Antibacterial activity against vancomycin-resistant Enterococcus faecium DSM 17050 at >1 ug/mL after 48 hrs; assay type: functional, organism-based
Escherichia coli [14] = assay: Bacteriostatic activity against Escherichia coli ATCC 35218 expressing LacR by time kill study in presence of fetal calf serum; assay type: functional, organism-based
Staphylococcus aureus [15] = assay: Antibacterial activity against methicillin-resistant Staphylococcus aureus ATCC 33592 infected in mouse assessed as host survival at 10 mg/kg/day, iv relative to control; assay type: functional
Enterococcus faecium [16] = assay: Bacteriostatic activity against vancomycin-resistant Enterococcus faecium DSM 17050 by time kill study in presence of fetal calf serum; assay type: functional, organism-based
[17] = Drug degradation in PBS buffer over 24 hrs in presence of GSH; assay type: physicochemical; conditions: PBS buffer with GSH; read-out: Drug degradation
Method in brief: (§2)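 Parent compound incubated in PBS buffer with 10 mM GSH or 10 mM i-BuNH2 for 24 h; read-out is the decrease in parent compound concentration over that period.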

[18] = Drug degradation in PBS buffer over 24 hrs in presence of i-BuNH2; assay type: physicochemical; conditions: PBS buffer with i-BuNH2; read-out: Drug degradation; method in brief: as §2
[19] = Chemical stability of the compound in PBS buffer up to 24 hrs at pH 7.4; assay type: physicochemical; conditions: pH 7.4, 24 h
Staphylococcus aureus [20] = assay: Antibacterial activity against methicillin-resistant Staphylococcus aureus ATCC 33592 infected in mouse assessed as log reduction in bacteremia at 20 mg/kg/day, sc relative to control; assay type: functional; conditions: route subcutaneous
Method in brief: (§3)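 Mice with MRSA ATCC33592 septicemia were dosed sc at 20, 40 or 80 mg/kg/d in 5% ethanol/5% Solutol/Tris-NaCl buffer pH 9. Survival was scored in six animals per group, and log reduction of blood bacteremia in five animals per group. Results are given as mean ± sem against the vehicle-treated group (P < 0.05 or P < 0.001).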

Staphylococcus aureus [21] = assay: Antibacterial activity against methicillin-resistant Staphylococcus aureus ATCC 33592 infected in mouse assessed as host survival at 20 mg/kg/day, sc relative to control; assay type: functional; conditions: ATCC 33592, sc, route subcutaneous; method in brief: as §3
Staphylococcus aureus [22] = assay: Antibacterial activity against methicillin-resistant Staphylococcus aureus ATCC 33592 infected in mouse assessed as log reduction in bacteremia at 80 mg/kg/day, sc relative to control; assay type: functional; conditions: route subcutaneous; method in brief: as §3
[23] = Clearance in Swiss mouse at 7.5 mg/kg, iv; assay type: ADME, organism-based; parameters: dose 7.5 mg/kg, route intravenous; conditions: in vivo; method in brief: as §1
hERG (KCNH2) = hERG (KCNH2) (Homo sapiens, UniProt Q12809); assay: Inhibition of human ERG at 10 uM
Chain of hERG (KCNH2) (Q12809 whole entry): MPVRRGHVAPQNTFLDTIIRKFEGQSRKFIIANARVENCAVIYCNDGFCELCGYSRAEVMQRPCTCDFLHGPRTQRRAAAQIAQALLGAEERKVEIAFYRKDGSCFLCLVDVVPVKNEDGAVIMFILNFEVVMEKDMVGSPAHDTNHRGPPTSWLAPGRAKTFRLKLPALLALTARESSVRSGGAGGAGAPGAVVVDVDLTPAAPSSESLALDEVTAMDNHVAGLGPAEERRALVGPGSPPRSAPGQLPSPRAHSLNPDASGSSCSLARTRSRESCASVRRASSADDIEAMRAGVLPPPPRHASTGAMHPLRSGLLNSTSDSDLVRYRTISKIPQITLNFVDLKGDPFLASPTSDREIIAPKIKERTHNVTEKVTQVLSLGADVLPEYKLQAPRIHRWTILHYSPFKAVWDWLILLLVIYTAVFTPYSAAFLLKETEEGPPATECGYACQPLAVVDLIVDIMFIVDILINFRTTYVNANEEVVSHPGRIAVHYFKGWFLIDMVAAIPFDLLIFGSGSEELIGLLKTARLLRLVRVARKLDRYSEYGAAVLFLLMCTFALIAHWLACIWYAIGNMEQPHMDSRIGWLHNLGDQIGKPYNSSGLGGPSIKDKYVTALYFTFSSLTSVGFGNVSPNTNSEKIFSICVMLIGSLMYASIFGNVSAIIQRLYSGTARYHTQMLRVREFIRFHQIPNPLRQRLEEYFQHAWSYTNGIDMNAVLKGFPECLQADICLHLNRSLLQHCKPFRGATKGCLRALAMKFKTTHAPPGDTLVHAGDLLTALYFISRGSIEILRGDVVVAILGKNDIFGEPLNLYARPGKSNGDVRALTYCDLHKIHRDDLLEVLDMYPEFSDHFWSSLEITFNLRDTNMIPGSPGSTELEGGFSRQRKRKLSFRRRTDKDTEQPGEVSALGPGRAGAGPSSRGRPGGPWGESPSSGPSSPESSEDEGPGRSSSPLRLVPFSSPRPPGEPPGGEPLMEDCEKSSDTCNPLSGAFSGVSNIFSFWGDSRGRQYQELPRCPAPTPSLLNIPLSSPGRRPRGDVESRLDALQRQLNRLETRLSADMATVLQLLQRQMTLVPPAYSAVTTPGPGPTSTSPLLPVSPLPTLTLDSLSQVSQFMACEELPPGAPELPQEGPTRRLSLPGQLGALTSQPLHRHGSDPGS

Streptococcus pneumoniae [24] = assay: Bacteriostatic activity against penicillin-resistant Streptococcus pneumoniae DSM 11865 by time kill study in presence of fetal calf serum; assay type: functional, organism-based
Streptococcus pneumoniae [25] = assay: Antibacterial activity against penicillin-resistant Streptococcus pneumoniae DSM 11865 at >1 ug/mL after 48 hrs; assay type: functional, organism-based
[26] = Solubility of the compound in PBS buffer at pH 7.4; assay type: physicochemical
Pseudomonas aeruginosa [27] = assay: Antibacterial activity against Pseudomonas aeruginosa ATCC 27853; assay type: functional
Staphylococcus aureus [28] = assay: Antibacterial activity against methicillin-resistant Staphylococcus aureus ATCC 33592 infected in iv dosed mouse assessed as increase in host survival; assay type: functional, organism-based
Enterococcus faecium [29] = assay: Antibacterial activity against vancomycin-resistant Enterococcus faecium DSM 17050; assay type: functional; conditions: Enterococcus faecium, DSM 17050
Pseudomonas aeruginosa [30] = assay: Bacteriostatic activity against Pseudomonas aeruginosa ATCC 27853 by time kill study in presence of fetal calf serum; assay type: functional, organism-based
Staphylococcus aureus [31] = assay: Antibacterial activity against methicillin-resistant Staphylococcus aureus ATCC 33592 infected in mouse assessed as log reduction in bacteremia at 40 mg/kg/day, sc relative to control; assay type: functional; conditions: route subcutaneous; method in brief: as §3
Staphylococcus aureus [32] = assay: Antibacterial activity against methicillin-resistant Staphylococcus aureus ATCC 33592 infected in mouse assessed as log reduction in bacteremia at 10 mg/kg/day, iv relative to control; assay type: functional
Cytochrome P450 3A4 = Cytochrome P450 3A4 (Homo sapiens, UniProt P08684); assay: Inhibition of CYP3A4; assay type: ADME
Chain of Cytochrome P450 3A4 (P08684 whole entry): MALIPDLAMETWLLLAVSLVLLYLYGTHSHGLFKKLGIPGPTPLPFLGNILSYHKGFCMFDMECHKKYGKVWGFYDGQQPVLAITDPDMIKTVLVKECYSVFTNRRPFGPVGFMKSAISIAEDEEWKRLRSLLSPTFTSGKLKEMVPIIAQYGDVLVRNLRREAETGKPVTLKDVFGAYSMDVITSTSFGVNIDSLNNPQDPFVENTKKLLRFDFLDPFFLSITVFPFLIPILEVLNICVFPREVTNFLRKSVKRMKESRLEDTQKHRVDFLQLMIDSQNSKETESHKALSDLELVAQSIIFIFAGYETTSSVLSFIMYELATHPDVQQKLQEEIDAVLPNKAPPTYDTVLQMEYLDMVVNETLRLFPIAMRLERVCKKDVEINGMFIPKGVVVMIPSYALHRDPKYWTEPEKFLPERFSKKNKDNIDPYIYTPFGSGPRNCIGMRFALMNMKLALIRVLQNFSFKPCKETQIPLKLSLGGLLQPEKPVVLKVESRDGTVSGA

Staphylococcus aureus [33] = assay: Antibacterial activity against methicillin-resistant Staphylococcus aureus ATCC 33592; assay type: functional; conditions: Staphylococcus aureus, ATCC 33592
Pseudomonas aeruginosa [34] = assay: Antibacterial activity against Pseudomonas aeruginosa ATCC 27853 at >1 ug/mL after 48 hrs; assay type: functional, organism-based
Staphylococcus aureus [35] = assay: Antibacterial activity against methicillin-resistant Staphylococcus aureus ATCC 33592 infected in mouse assessed as host survival at 80 mg/kg/day, sc relative to control; assay type: functional; conditions: ATCC 33592, sc, route subcutaneous; method in brief: as §3
Staphylococcus aureus [36] = assay: Antibacterial activity against methicillin-resistant Staphylococcus aureus ATCC 33592 infected in mouse assessed as host survival at 40 mg/kg/day, sc relative to control; assay type: functional; conditions: ATCC 33592, sc, route subcutaneous; method in brief: as §3
[37] = Volume of distribution at steady state in Swiss mouse at 7.5 mg/kg, iv; assay type: ADME, organism-based; parameters: dose 7.5 mg/kg, route intravenous; conditions: in vivo, read-out: Vdss; method in brief: as §1
[38] = Streptococcus pneumoniae, DSM 11865

CCCCCCc1c(O)ccc2c1O[C@]1(C2=O)C(Cl)=C(Cl)C(=O)N1C [ARMENIASPIROLE A]
Cmax [1]: 27.4 µg/mL | IC50 (Cytochrome P450 2D6): > 10 µM | Activity (Staphylococcus aureus [2]): Active | survival at 3 mg/kg/day (Staphylococcus aureus [3]): 0% | IC80 (Streptococcus pneumoniae [4]; [38]): 2.3 µM | IC80 (Escherichia coli [5]): > 30 µM | Activity (Staphylococcus aureus [6]): inactive | half-life [7]: 3 h | FC (Staphylococcus aureus [8]): 2.8 | survival at 15 mg/kg/day (Staphylococcus aureus [9]): 67% | Activity (Escherichia coli [10]): Active | Activity (Staphylococcus aureus [11]): Dose-dependent effect | FC (Staphylococcus aureus [12]): 0.05 | Activity (Enterococcus faecium [13]): Active | Activity (Escherichia coli [14]): inactive | survival at 10 mg/kg/day (Staphylococcus aureus [15]): 33% | Activity (Enterococcus faecium [16]): inactive | degraded at 24 h [17]: 30% | degraded at 24 h [18]: < 10% | Stability [19]: Stable | FC (Staphylococcus aureus [20]): 0.2 | survival at 20 mg/kg/day (Staphylococcus aureus [21]): 0% | FC (Staphylococcus aureus [22]): 1.7 | clearance [23]: 1.2 L/h/kg | inhibition at 10 µM (hERG (KCNH2)): < 35% | Activity (Streptococcus pneumoniae [24]): inactive | Activity (Streptococcus pneumoniae [25]): Active | solubility [26]: 0.025 mg/mL (≈ 65.1 µM) | IC80 (Pseudomonas aeruginosa [27]): > 30 µM | Survival (Staphylococcus aureus [28]): Dose-dependent effect | IC80 (Enterococcus faecium [29]): 8.2 µM | Activity (Pseudomonas aeruginosa [30]): inactive | FC (Staphylococcus aureus [31]): 0.8 | FC (Staphylococcus aureus [32]): 0.9 | IC50 (Cytochrome P450 3A4): > 10 µM | IC80 (Staphylococcus aureus [33]): 0.125 µM | Activity (Pseudomonas aeruginosa [34]): Active | survival at 80 mg/kg/day (Staphylococcus aureus [35]): 50% | survival at 40 mg/kg/day (Staphylococcus aureus [36]): 50% | Vd [37]: 2.4 L/kg

CCCCCCc1c(O)c(Cl)cc2c1O[C@]1(C2=O)C(Cl)=C(Cl)C(=O)N1C (stereo in doubt; form 1)
IC80 (Streptococcus pneumoniae [4]): 1.7 µM | IC80 (Escherichia coli [5]): > 30 µM | IC80 (Pseudomonas aeruginosa [27]): > 30 µM | IC80 (Enterococcus faecium [29]): 8.5 µM | IC80 (Staphylococcus aureus [33]): 5.1 µM

CC(C)CCCc1c(O)ccc2c1O[C@]1(C2=O)C(Cl)=C(Cl)C(=O)N1C [ARMENIASPIROLE B]
Activity (Staphylococcus aureus [2]): Active | Activity (Staphylococcus aureus [6]): inactive | Activity (Escherichia coli [10]): Active | Activity (Enterococcus faecium [13]): Active | Activity (Escherichia coli [14]): inactive | Activity (Enterococcus faecium [16]): inactive | Stability [19]: Stable | Activity (Streptococcus pneumoniae [24]): inactive | Activity (Streptococcus pneumoniae [25]): Active | solubility [26]: 0.01 mg/mL (≈ 26 µM) | Activity (Pseudomonas aeruginosa [30]): inactive | Activity (Pseudomonas aeruginosa [34]): Active

CC[C@H](C)CCCc1c(O)ccc2c1O[C@]1(C2=O)C(Cl)=C(Cl)C(=O)N1C [ARMENIASPIROLE C]
Activity (Staphylococcus aureus [2]): Active | Activity (Staphylococcus aureus [6]): inactive | Activity (Escherichia coli [10]): Active | Activity (Enterococcus faecium [13]): Active | Activity (Escherichia coli [14]): inactive | Activity (Enterococcus faecium [16]): inactive | Stability [19]: Stable | Activity (Streptococcus pneumoniae [24]): inactive | Activity (Streptococcus pneumoniae [25]): Active | solubility [26]: 0.005 mg/mL (≈ 12.6 µM) | Activity (Pseudomonas aeruginosa [30]): inactive | Activity (Pseudomonas aeruginosa [34]): Active

CCCCCCc1c(O)c(Cl)cc2c1O[C@@]1(C2=O)C(Cl)=C(Cl)C(=O)N1C
Activity (Staphylococcus aureus [2]): Active | IC80 (Streptococcus pneumoniae [4]; [38]): 0.5 µM | IC80 (Escherichia coli [5]): > 30 µM | Activity (Staphylococcus aureus [6]): inactive | Activity (Escherichia coli [10]): Active | Activity (Enterococcus faecium [13]): Active | Activity (Escherichia coli [14]): inactive | Activity (Enterococcus faecium [16]): inactive | Activity (Streptococcus pneumoniae [24]): inactive | Activity (Streptococcus pneumoniae [25]): Active | IC80 (Pseudomonas aeruginosa [27]): > 30 µM | IC80 (Enterococcus faecium [29]): 6.7 µM | Activity (Pseudomonas aeruginosa [30]): inactive | IC80 (Staphylococcus aureus [33]): 1.4 µM | Activity (Pseudomonas aeruginosa [34]): Active
